Data on 20 compounds can be found in ChEMBL document CHEMBL1155231, “Fluoro-pegylated chalcones as positron emission tomography probes for in vivo imaging of beta-amyloid plaques in Alzheimer's disease” (J Med Chem, 2009).

The source made the active and inactive calls. The rule behind the calls is not given here.

A short description of series [1]: Displacement of [125I]DMIC from amyloid beta (1 to 42) peptide. The procedure, abridged: (§1)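 Aβ(1-42) aggregated at 0.25 mg/mL in 10 mM sodium phosphate, 1 mM EDTA, pH 7.4, 37 °C for 42 h with gentle constant shaking. Competition against [125I]DMIC. Bound and free separated by GF/B filtration, filter radioactivity read by γ counter. IC50 from displacement curves of three independent experiments, Ki by Cheng-Prusoff.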

For series [2], the system named is Blood. Briefly: Biodistribution in normal ddY mouse blood at 3.7 MBq, iv after 2 mins. The class given is ADME, organism-based. As to conditions: in vivo. A digest of the protocol: (§2)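 Tracer (3.7 MBq) in 100 μL saline with 10% EtOH and 1 mg/mL ascorbic acid, injected into tail vein of 5-week-old ddY mice (22-25 g). Groups of five killed at each time; organs removed, weighed, radioactivity γ-counted and expressed as % injected dose per gram, mean ± SD of 4-5 mice.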

The test system of series [3] is Blood. In words: Biodistribution in normal ddY mouse blood at 3.7 MBq, iv after 10 mins. As to conditions: in vivo. Format: ADME, organism-based. The procedure, abridged: as §2
Series [4] relates to Brain. In words: Biodistribution in normal ddY mouse brain at 3.7 MBq, iv after 60 mins. Format: ADME, organism-based. As to conditions: in vivo, 1 h. A digest of the protocol: as §2
For series [5], the system named is Brain. In words: Biodistribution in normal ddY mouse brain at 3.7 MBq, iv after 10 mins. The class given is ADME, organism-based. As to conditions: in vivo. A digest of the protocol: as §2
Series [6] has as its system Blood. In words: Biodistribution in normal ddY mouse blood at 3.7 MBq, iv after 30 mins. The class given is ADME, organism-based. As to conditions: in vivo, 0.5 h. The procedure, abridged: as §2
Series [7] deals with Brain. Briefly: Biodistribution in normal ddY mouse brain at 3.7 MBq, iv after 2 mins. Format: ADME, organism-based. As to conditions: in vivo. The procedure, abridged: as §2
In series [8] the test system is Blood. In words: Biodistribution in normal ddY mouse blood at 3.7 MBq, iv after 60 mins. As to conditions: in vivo, 1 h. Format: ADME, organism-based. A digest of the protocol: as §2
Series [9] has as its system Brain. Briefly: Biodistribution in normal ddY mouse brain at 3.7 MBq, iv after 30 mins. The class given is ADME, organism-based. As to conditions: in vivo, 0.5 h. The procedure, abridged:
as §2

Series [10] has as its system Bone. In words: Biodistribution in normal ddY mouse bone at 3.7 MBq, iv after 30 mins. Format: ADME, organism-based, Bone element. As to conditions: in vivo, 0.5 h. A digest of the protocol: as §2
Series [11] concerns Bone. Briefly: Biodistribution in normal ddY mouse bone at 3.7 MBq, iv after 2 mins. Format: ADME, organism-based, Bone element. As to conditions: in vivo. The procedure, abridged: as §2
Series [12] relates to Bone. Briefly: Biodistribution in normal ddY mouse bone at 3.7 MBq, iv after 10 mins. Format: ADME, organism-based, Bone element. As to conditions: in vivo. A digest of the protocol:
as §2

The subject of series [13] is Bone. In words: Biodistribution in normal ddY mouse bone at 3.7 MBq, iv after 60 mins. The class given is ADME, organism-based, Bone element. As to conditions: in vivo, 1 h. The procedure, abridged: as §2
Series [14] relates to Amyloid-beta precursor protein (Homo sapiens), P05067 [K670N,M671L]. In words: Binding affinity to human recombinant APP695 K670N and M671L Swedish double mutant plaques expressed in Tg2576 mouse brain at 100 uM after 10 mins by amyloid beta-protein immunohistostaining. A digest of the protocol:
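Female Tg2576 and age-matched wild-type mice, 20 months old; brains frozen on dry ice, cut into 10 μm serial sections. Slides incubated 10 min with 100 μM compound in 50% EtOH, washed twice 3 min in 50% EtOH, fluorescence read with excitation 450-490 nm and 520 nm long-pass. Adjacent sections immunostained for Aβ with DAB.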

Series [15] has as its target Amyloid-beta precursor protein (Homo sapiens) (UniProt P05067). In words: Binding affinity to beta amyloid plaques in human Alzheimer's disease patient brain at 54 uCi/200 uL by autoradiography. As to conditions: tested as the 18F-labelled form.
Series [16] is described as follows: Binding affinity to amyloid beta (1 to 42) peptide. The procedure, abridged: as §1

For `CN(C)c1ccc(/C=C/C(=O)c2ccc(OCCOCCF)cc2)cc1`, the Ki in [1] amounted to 20 nM.

In [1], `CN(C)c1ccc(/C=C/C(=O)c2ccc(OCCF)cc2)cc1` came in with a Ki of 45.7 nM.

Regarding `CNc1ccc(/C=C/C(=O)c2ccc(OCCOCCOCCF)cc2)cc1`, the affinity in [1] corresponds to a Ki of 471 nM. This Ki lies about 10-fold higher than the previous one.

The compound `CNc1ccc(/C=C/C(=O)c2ccc(OCCOCCF)cc2)cc1` gave an inhibition constant (Ki) in [1] of 216 nM.

For the compound `CN([11CH3])c1ccc(/C=C/C(=O)c2ccc(OCCOCCOCCF)cc2)cc1`, the Drug uptake in series [2] amounted to 2.44 % ID/g; in [3] it was 1.52 % ID/g; in series [4], 0.35 % ID/g; in series [5], 1.38 % ID/g; in [6], 1.01 % ID/g; in [7], 4.31 % ID/g. Moreover, the Drug uptake is on record as 0.68 % ID/g in [8] and 0.64 % ID/g in [9].

Consider `CN(C)c1ccc(/C=C/C(=O)c2ccc(OCCOCCOCC[18F])cc2)cc1`, for which the Drug uptake in [2] is given as 2.09 % ID/g; in [10], 2.98 % ID/g; in [3], 1.94 % ID/g; in series [11], 1.8 % ID/g; in [4] it was 1.07 % ID/g; in series [5], 1.52 % ID/g. Moreover, the Drug uptake was found to be 1.76 % ID/g in [12]; 2.35 % ID/g in [6]; 3.48 % ID/g in [7]; 1.87 % ID/g in [8]; 1.08 % ID/g in series [9]; 3.58 % ID/g in series [13].

Compound `CN(C)c1ccc(/C=C/C(=O)c2ccc(I)cc2)cc1` had an inhibitory constant (Ki) in [1] of 13.1 nM.

`CNc1ccc(/C=C/C(=O)c2ccc(F)cc2)cc1` had a Ki in [1] of 234 nM.

`CN([11CH3])c1ccc(/C=C/C(=O)c2ccc(F)cc2)cc1`: the Drug uptake in series [2] stood at 2.61 % ID/g; in [3], 1.6 % ID/g; in series [4], 1.04 % ID/g; in series [5], 1.53 % ID/g; in [6], 0.39 % ID/g; in [7], 3.68 % ID/g. Besides, the Drug uptake in [8] is reported as 1.4 % ID/g; in [9], 1.04 % ID/g.

`Nc1ccc(/C=C/C(=O)c2ccc(F)cc2)cc1` registered a Ki in [1] of 663 nM.

As to `Nc1ccc(/C=C/C(=O)c2ccc(OCCF)cc2)cc1`, the affinity in series [1], expressed as Ki, was 679 nM.

`Nc1ccc(/C=C/C(=O)c2ccc(OCCOCCOCCF)cc2)cc1` yielded a Ki in series [1] of 790 nM. The Ki values of the last two compounds are within 1.5-fold of each other.

In series [1], `CN(C)c1ccc(/C=C/C(=O)c2ccc(F)cc2)cc1` yielded a Ki of 49.8 nM.

`CNc1ccc(/C=C/C(=O)c2ccc(OCCF)cc2)cc1`: in series [1], the Ki worked out at 197 nM.

`CN(C)c1ccc(/C=C/C(=O)c2ccc(OCCOCCOCCF)cc2)cc1`: the outcome in series [14] and in [15] was Active. The Ki in series [1] stood at 38.9 nM.

On to `CNc1ccc(/C=C/c2ccc(OCCOCCOCC[18F])cc2)cc1` [FLORBETABEN F18], for which the Ki in [16] was determined as 6.7 nM.

Regarding `CN([11CH3])c1ccc(/C=C/C(=O)c2ccc(OCCF)cc2)cc1`, the Drug uptake stood at 3.65 % ID/g in series [2]; 2.73 % ID/g in [3]; 2.26 % ID/g in series [4]; 3.24 % ID/g in series [5]; 2.12 % ID/g in [6]; 6.01 % ID/g in series [7]. In addition, the Drug uptake in [8] was 2.22 % ID/g; in series [9], 2.57 % ID/g.

In [1], `CN(C)c1ccc(-c2cn3cc(I)ccc3n2)cc1` had a Ki of 28 nM. That is a double-digit nanomolar value.

For `CN([11CH3])c1ccc(/C=C/C(=O)c2ccc(OCCOCCF)cc2)cc1`, the Drug uptake was 3.48 % ID/g in series [2]; 2.28 % ID/g in series [3]; 1 % ID/g in [4]; 2.23 % ID/g in [5]; 2.54 % ID/g in series [6]; 4.73 % ID/g in series [7]. Further, the Drug uptake in [8] was 1.44 % ID/g; in series [9], 1.14 % ID/g.

On to `Nc1ccc(/C=C/C(=O)c2ccc(OCCOCCF)cc2)cc1`, for which, in [1], the Ki was determined as 1050 nM.
